Results reported in ChEMBL document CHEMBL1275433 (Antimicrob Agents Chemother, 2008).
pIC50: −log10 of the molar value. In brackets after ≈: the same amount, converted by molar mass. Activity calls are given as the source filed them. The calls are words filed in the database; no cut-off is given here.

Experiments:
[1] = Inhibition of Mycobacterium tuberculosis DNA gyrase GyrB/GyrA A83S mutant
Procedure, shortened: (§1)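 Enzyme unit: protein needed for 50% supercoiling of 0.4 μg relaxed pBR322 DNA in 1 h at 37°C. Wild-type and mutant enzymes assayed in parallel on the same day under identical conditions. Repeated two to four times; representative values reported.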

[2] = Inhibition of Mycobacterium tuberculosis DNA gyrase GyrB/GyrA A83S, S84A and I85V mutant; procedure, shortened: as §1
[3] = Inhibition of Mycobacterium tuberculosis DNA gyrase GyrB/GyrA A83S, S84A, I85V, F96W and P101M mutant; procedure, shortened: as §1
[4] = Inhibition of Mycobacterium tuberculosis DNA gyrase GyrB/GyrA M74I mutant; procedure, shortened: as §1
[5] = Inhibition of Mycobacterium tuberculosis DNA gyrase GyrB/GyrA M74I and A83S mutant; procedure, shortened: as §1
[6] = Inhibition of Mycobacterium tuberculosis DNA gyrase GyrB/GyrA S69V, A71G, E72D, T73V, M74I, N76K, A83S, S84A, I85V, F96W and P101M mutant; procedure, shortened: as §1
[7] = Inhibition of Mycobacterium tuberculosis DNA gyrase GyrA/GyrB R447K mutant gene; procedure, shortened: as §1
[8] = Inhibition of Mycobacterium tuberculosis DNA gyrase GyrA A83S mutant/GyrB R447K mutant gene; procedure, shortened: as §1
[9] = Inhibition of Mycobacterium tuberculosis DNA gyrase GyrA M74I and A83S mutant/GyrB R447K mutant gene; procedure, shortened: as §1
[10] = Inhibition of Mycobacterium tuberculosis DNA gyrase GyrA/GyrB N464S mutant gene; procedure, shortened: as §1
[11] = tested on: Mycobacterium tuberculosis; assay: Antimicrobial activity against Mycobacterium tuberculosis harboring DNA gyrase GyrA QRDR; assay type: functional, organism-based
[12] = tested on: Mycobacterium tuberculosis; assay: Antimicrobial activity against Mycobacterium tuberculosis harboring DNA gyrase GyrB QRDR; assay type: functional, organism-based
[13] = tested on: Mycobacterium tuberculosis
[14] = tested on: Mycobacterium tuberculosis; remark: listed apart in the source
[15] = tested on: Mycobacterium tuberculosis; remark: listed apart in the source
[16] = tested on: Mycobacterium tuberculosis; remark: listed apart in the source
[17] = tested on: Mycobacterium tuberculosis; remark: listed apart in the source
[18] = tested on: Mycobacterium tuberculosis; remark: listed apart in the source
[19] = tested on: Mycobacterium tuberculosis; remark: listed apart in the source
[20] = tested on: Mycobacterium tuberculosis; remark: listed apart in the source
[21] = tested on: Mycobacterium tuberculosis; remark: listed apart in the source
[22] = tested on: Mycobacterium tuberculosis; remark: listed apart in the source

| SMILES | pIC50 [1] | pIC50 [2] | pIC50 [3] | pIC50 [4] | pIC50 [5] | IC50 [6] | pIC50 [7] | pIC50 [8] | pIC50 [9] | pIC50 [10] | CC25 [13] [µM] | CC25 [14] [µM] | CC25 [15] [µM] | CC25 [16] [µM] | CC25 [17] [µM] | CC25 [18] | CC25 [19] [µM] | CC25 [20] | CC25 [21] | other results |
| --- | --- | --- | --- | --- | --- | --- | --- | --- | --- | --- | --- | --- | --- | --- | --- | --- | --- | --- | --- | --- |
| CCn1cc(C(=O)O)c(=O)c2cc(F)c(N3CCNCC3)nc21 [ENOXACIN] | 4.80 | 4.96 | 4.80 | < 3.80 | 5.05 | Not Active | 4.64 | 4.72 | 4.80 | – | – | – | – | – | – | – | – | – | – | – |
| CC1COc2c(N3CCN(C)CC3)c(F)cc3c(=O)c(C(=O)O)cn1c23 (configuration not stated) [OFLOXACIN] | 5.15 | 5.10 | 5.15 | 4.60 | 5.52 | Not Active | 5.15 | 5.40 | 4.96 | 4.70 | 1.5 | 3 | 3 | 1.5 | 0.5 | inactive | 14 | inactive | inactive | IC50 [11]: 10 µg/mL (≈ 27.7 µM); MIC50 [11]: 1 µg/mL (≈ 2.77 µM); IC50 [12]: 10 µg/mL (≈ 27.7 µM); MIC50 [12]: 1 µg/mL (≈ 2.77 µM) |
| CCn1cc(C(=O)O)c(=O)c2ccc(C)nc21 [NALIDIXIC ACID] | 3.02 | 2.55 | 2.97 | 2.46 | 3.07 | Not Active | 2.97 | 3.07 | 3.28 | 2.39 | – | – | – | – | – | – | – | – | – | – |
| COc1c(N2C[C@@H]3CCCN[C@@H]3C2)c(F)cc2c(=O)c(C(=O)O)cn(C3CC3)c12 [MOXIFLOXACIN] | – | – | – | – | 6.00 | Not Active | 6.00 | – | 5.70 | 5.15 | 0.5 | 1 | 1 | 0.5 | 0.5 | inactive | 3.5 | inactive | inactive | CC25 [22]: 2.5 µM |
